Measurements pooled from the literature.
Each line is one published result; the experiments were not run side by side.
Observed: cell growth or viability

O=C(Nc1ccc(Cl)cc1)Nc1cccc(-c2cn(Cc3cccc(Br)c3)nn2)c1 — viability (PC-9; CCK-8; 50 µM, 72 h): 92.9%
NCCC(=O)Nc1ccccc1/N=c1\cc(-c2ccc3oc(N)nc3c2)oc2ccccc12 — inhibition (HCT-116; CCK-8; 1 µM): 42.7%
COc1ccc(NC(=O)Nc2cccc(-c3cn(Cc4ccccc4C)nn3)c2)cc1 — viability (PC-9; CCK-8; 20 µM, 72 h): 121%
Cc1nc(NC(=O)N2CCC[C@H]2C(N)=O)sc1-c1ccnc(C(C)(C)C(F)(F)F)c1 — EC50 (KYSE-510; ATP luminescence; 5 days): 1.5 µM
CCCCCCCCCCCCCCCCCCOc1ccccc1CC(=O)OCC[N+]1(C)CCOCC1 — inhibition (EKVX; SRB; 10 µM): 13.3%
O=C(Nc1ccc(Cl)cc1)Nc1ccc(-c2cn(Cc3cccc(Cl)c3)nn2)cc1 — viability (PC-9; CCK-8; 20 µM, 72 h): 72.1%
CS(=O)(=O)NCCC(=O)Nc1ccccc1/N=c1\cc(-c2ccc3nc(N)oc3c2)oc2ccccc12 — inhibition (HCT-116; CCK-8; 1 µM): 3.17%
C=C(NC(=O)C(=C)NC(=O)c1csc(C2=N[C@@H]3c4csc(n4)[C@H]4NC(=O)c5csc(n5)[C@H]([C@](C)(O)[C@@H](C)O)NC(=O)[C@H]5CSC(=N5)/C(=C/C)NC(=O)[C@H]([C@@H](C)O)NC(=O)c5csc(n5)[C@]3(CC2)NC(=O)[C@H](C)NC(=O)C(=C)NC(=O)[C@H](C)NC(=O)[C@H]([C@@H](C)CC)N[C@@H]2C=Cc3c([C@H](C)O)cc(nc3[C@H]2O)C(=O)O[C@@H]4C)n1)C(N)=O — EC50 (SK-OV-3): 2.5 µM
COc1ccc(NC(=O)Nc2cccc(-c3cn(Cc4cccc(Cl)c4)nn3)c2)cc1 — viability (PC-9; CCK-8; 50 µM, 72 h): 136%
O=C(NCc1cn(Cc2ccc(Br)cc2)nn1)Nc1ccc(Cl)cc1 — viability (PC-9; CCK-8; 50 µM, 72 h): 179%
NCC(=O)Nc1ccccc1/N=c1\cc(-c2ccc3c(c2)OCO3)oc2c(N)cccc12 — inhibition (HCT-116; CCK-8; 1 µM): 14.3%
CCCCCCCCCCCCCCCCCCOc1cccc(CC(=O)OCC[N+](CC)(CC)CC)c1 — inhibition (EKVX; SRB; 10 µM): 22.3%
COc1ccc(NC(=O)Nc2cccc(-c3cn(Cc4ccc(Br)cc4)nn3)c2)cc1 — viability (PC-9; CCK-8; 50 µM, 72 h): 90.3%
O=C(NCc1cn(Cc2ccc(Cl)cc2)nn1)Nc1ccc(Cl)cc1 — viability (PC-9; CCK-8; 50 µM, 72 h): 81.7%
CC(=O)Nc1nc2cc(-c3ccc4ncn(Cc5ccccc5)c(=O)c4c3)ccc2s1 — IC50 (PC-9; MTT; 72 h): > 20 µM
CC(C)(C)[C@H](N)C(=O)Nc1ccccc1/N=c1\cc(-c2ccc3c(c2)OCO3)oc2ccccc12 — inhibition (HCT-116; CCK-8; 1 µM): 14.6%
O=C(Nc1ccc(-c2cn(Cc3ccc(Br)cc3)nn2)cc1)Nc1ccccc1Br — viability (PC-9; CCK-8; 20 µM, 72 h): 85%
O=C(NN=Cc1ccc(O)cc1)c1nc2ccccc2s1 — cell death (HCT-116; MTT; 100 µM, 48 h): 50%
CCCCCCCCCCCCCCCCCCOc1ccc(CC(=O)OCC[N+](CC)(CC)CC)cc1 — inhibition (EKVX; SRB; 10 µM): 12.5%
O=C(Nc1ccc(Cl)cc1)Nc1cccc(-c2cn(Cc3cccc(Cl)c3)nn2)c1 — viability (PC-9; CCK-8; 50 µM, 72 h): 118%
NCC(=O)Nc1ccccc1/N=c1\cc(-c2ccc3c(c2)OCCO3)oc2ccccc12 — inhibition (HCT-116; CCK-8; 1 µM): 16.4%
CCCCCCCCCCCCCCCCCCOc1cccc(CC(=O)OCC[N+]2(C)CCCC2)c1 — inhibition (EKVX; SRB; 10 µM): 1.14%
COc1ccc(NC(=O)NCc2cn(Cc3ccc(Br)cc3)nn2)cc1 — viability (PC-9; CCK-8; 50 µM, 72 h): 143%
COCCC(=O)Nc1ccccc1/N=c1\cc(-c2ccc3nc(N)oc3c2)oc2ccccc12 — inhibition (HCT-116; CCK-8; 1 µM): 3.71%
Cc1nc(Nc2ncc(C(=O)Nc3c(C)cccc3Cl)s2)cc(N2CC[C@H](O)C2)n1 — inhibition (WSUDLCL2; ATP luminescence; 10 µM, 72 h): 13%
Cc1ccccc1Cn1cc(-c2cccc(NC(=O)Nc3ccc(F)cc3)c2)nn1 — viability (PC-9; CCK-8; 50 µM, 72 h): 123%
CCCCCCCCCCCCCCCCCCOc1cccc(CC(=O)OCC[N+]2(C)CCCCC2)c1 — inhibition (EKVX; SRB; 10 µM): 3.05%
O=C(Nc1cc(C(F)(F)F)cc(C(F)(F)F)c1)Nc1nc2cc(-c3ccc4ncn(Cc5ccccc5)c(=O)c4c3)ccc2s1 — IC50 (PC-9; MTT; 72 h): > 20 µM
O=C(NCc1cn(Cc2ccc(Br)cc2)nn1)Nc1ccccc1Br — viability (PC-9; CCK-8; 50 µM, 72 h): 163%
Nc1ccccc1/N=c1\cc(-c2ccc3c(c2)OCO3)oc2ccccc12 — inhibition (HCT-116; CCK-8; 1 µM): 1.69%
COc1ccc(NC(=O)Nc2ccc(-c3cn(Cc4cccc(Cl)c4)nn3)cc2)cc1 — viability (PC-9; CCK-8; 50 µM, 72 h): 90.4%
CCCCCCCCCCCCCCCCCCOc1cccc(CC(=O)OCC[N+](C)(C)C)c1 — inhibition (EKVX; SRB; 10 µM): 1.89%
O=C(NCc1ccccc1)Nc1nc2cc(-c3ccc4ncn(Cc5ccccc5)c(=O)c4c3)ccc2s1 — IC50 (PC-9; MTT; 72 h): > 20 µM
COc1ccc(NC(=O)Nc2cccc(-c3cn(Cc4ccc(Cl)cc4)nn3)c2)cc1 — viability (PC-9; CCK-8; 20 µM, 72 h): 147%
O=C(NCCc1ccccc1)Nc1nc2cc(-c3ccc4ncn(CCN5CCOCC5)c(=O)c4c3)ccc2s1 — IC50 (PC-9; MTT; 72 h): 8.14 µM
O=C(Nc1ccc(Cl)cc1)Nc1cccc(-c2cn(Cc3ccc(Cl)cc3)nn2)c1 — viability (PC-9; CCK-8; 50 µM, 72 h): 110%
COc1ccc2/c(=N/c3ccccc3NC(=O)[C@H](C)N)cc(-c3ccc4c(c3)OCCO4)oc2c1 — inhibition (HCT-116; CCK-8; 1 µM): 16.5%
O=C(Nc1ccc(F)cc1)Nc1nc2cc(-c3ccc4ncn(CCN5CCOCC5)c(=O)c4c3)ccc2s1 — IC50 (PC-9; MTT; 72 h): > 20 µM
C[C@H](Nc1ccc2c(c1)OCCn1cc(N3C(=O)OC[C@H]3C(F)F)nc1-2)C(N)=O — EC50 (AGS; ATP luminescence; 5 days): 0.158 µM
CCC(=O)Nc1nc2cc(-c3ccc4ncn(Cc5ccccc5)c(=O)c4c3)ccc2s1 — IC50 (PC-9; MTT; 72 h): > 20 µM
CCCCCCCCCCCCCCCCCCOc1ccccc1CC(=O)OCC[N+](CC)(CC)CC — inhibition (EKVX; SRB; 10 µM): 56.6%
O=C(NCc1cn(Cc2cccc(Cl)c2)nn1)Nc1ccc(Cl)cc1 — viability (PC-9; CCK-8; 20 µM, 72 h): 90.9%
